# In ChEMBL document CHEMBL1142527, “Tricyclic [1,2,4]triazine 1,4-dioxides as hypoxia selective cytotoxins” (J Med Chem, 2008):
# What was measured:
# [1] = Solubility at 22 degC in culture medium in presence of 5% fetal calf serum; assay type: physicochemical
# Procedure, shortened: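 Solubility of the HCl salts is determined in culture medium containing 5% fetal calf serum at 22 °C.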
# HT-29 [2] = experiment: Cytotoxicity against human HT-29 cells after 4 hrs under strict hypoxic condition; assay type: functional, cell-based; details: Homo sapiens, HT-29, 4 h
# HT-29 [3] = experiment: Hypoxic cytotoxicity ratio, ratio of aerobic IC50 to anoxic IC50 for human HT-29 cells; assay type: functional
# SiHa [4] = experiment: Cytotoxicity against human SiHa cells after 4 hrs under strict hypoxic condition; assay type: functional, cell-based; details: Homo sapiens, SiHa, 4 h
# SiHa [5] = experiment: Hypoxic cytotoxicity ratio, ratio of aerobic IC50 to anoxic IC50 for human SiHa cells; assay type: functional
# HT-29 [6] = experiment: Metabolic stability in human HT-29 multicellular layer assessed as apparent first-order rate constant under anoxic condition; assay type: ADME, cell-based
# Procedure, shortened: (§1)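 Stirred single-cell suspensions of anoxic HT29 cells are exposed for 3 h at a drug concentration giving roughly one log kill by 1 h. Clonogenic survival is followed, and extracellular drug is monitored by HPLC. Concentration-time data are fitted for the apparent first-order metabolic rate constant k_met, scaled to MCL cell density. CT₁₀ and M₁₀ (drug metabolized at 10% survival) are interpolated from the fitted PK/PD model.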
# HT-29 [7] = experiment: Cytotoxicity against human HT-29 cells assessed as AUC-time curve providing 10% surviving fraction by clonogenic assay; assay type: functional
# HT-29 [8] = experiment: Drug metabolism in human HT-29 cells assessed as amount of drug metabolized for one log of cell kill at their CT10 concentration for 1 hr; assay type: ADME, cell-based; details: ht-29, 1 h; procedure, shortened: as §1
# HT-29 [9] = experiment: Drug diffusion coefficient in human HT-29 multicellular layer under 95% oxygen by liquid scintillation counting; assay type: ADME, cell-based
# Procedure, shortened: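 Tissue diffusion coefficient D measured in HT29 multicellular layers held under 95% O₂ to suppress bioreductive metabolism. Reported as ×10⁻⁷ cm²s⁻¹.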
# [10] = culture medium with 5% fetal calf serum, read-out: solubility
Structure (SMILES),"solubility [1, 10] [mM]",IC50 (HT-29 [2]) [µM],Ratio IC50 (HT-29 [3]),IC50 (SiHa [4]) [µM],Ratio IC50 (SiHa [5]),Activity (HT-29 [6]) [min⁻¹],Activity (HT-29 [7]) [µM·h],Activity (HT-29 [8]) [µM],solubility ([1]; serum) [mM],Activity (HT-29 [8]; 1 h) [µM],D (HT-29 [9]) [cm²/s]
CN(C)CCNc1n[n+]([O-])c2cc3c(cc2[n+]1[O-])CCCCC3,> 53,5.2,54,1.2,88,1.52,30.6,5404,–,–,–
[O-][n+]1nc(NCCN2CCCCC2)[n+]([O-])c2ccc3c(c21)CCC3,36,4.9,53,1,51,1.6,27.2,5022,–,–,–
CN(C)CCNc1n[n+]([O-])c2cc3c(cc2[n+]1[O-])OCO3,–,–,–,–,–,0.87,–,–,> 50,4310,–
[O-][n+]1nc(NCCCN2CCOCC2)[n+]([O-])c2cc3c(cc21)CCCC3,49,6.3,25,2.6,54,0.69,41.6,3294,–,–,–
[O-][n+]1nc(NCCCN2CCOCC2)[n+]([O-])c2cc3c(cc21)CCC3,48,21.4,20,8.8,44,0.19,76.2,1715,–,–,–
Nc1n[n+]([O-])c2ccccc2[n+]1[O-] [TIRAPAZAMINE],–,–,–,–,–,–,24.3,1698,–,–,4.04e-07
CCN(CC)CCNc1n[n+]([O-])c2c3c(ccc2[n+]1[O-])CCC3,> 49,4.2,17,0.9,64,0.97,35.1,3806,–,–,–
CCN1Cc2cc3c(cc2C1)[n+]([O-])c(N)n[n+]3[O-],6,1.5,–,0.8,80,2.2,8.1,2022,–,–,–
CN(C)CCNc1n[n+]([O-])c2c3c(ccc2[n+]1[O-])CCCC3,47,3.4,18,1,64,1.78,19.5,4223,–,–,–
CC1Cc2cc3c(cc2C1)[n+]([O-])c(NCCCN1CCOCC1)n[n+]3[O-] (stereo not drawn),> 49,19,25,8.4,50,0.13,122.9,1903,–,–,–
CN(C)CCNc1n[n+]([O-])c2cc3c(cc2[n+]1[O-])OCC3,49,5.2,46,1.9,128,0.6,43.3,3000,–,–,–
CCCN(CCC)CCNc1n[n+]([O-])c2c3c(ccc2[n+]1[O-])CCC3,40,12.4,7,3.3,23,0.73,66.3,5626,–,–,–
[O-][n+]1nc(NCCCN2CCOCC2)[n+]([O-])c2ccc3c(c21)CCC3,46,38,24,13.9,33,0.2,176.4,4108,–,–,–
Nc1n[n+]([O-])c2cc3c(cc2[n+]1[O-])OCC3,0.1,117,4,23,–,–,–,–,–,–,–
CN(C)CCNc1n[n+]([O-])c2c3c(ccc2[n+]1[O-])OCCC3,47,4.1,14,0.7,66,0.59,46.1,3124,–,–,–
CC1Cc2cc3c(cc2C1)[n+]([O-])c(NCCN(C)C)n[n+]3[O-] (stereo not drawn),> 49,3.5,54,1.4,97,1.49,23,3057,–,–,–
